Assay results: ChEMBL document CHEMBL4340510, “Design, synthesis, and biological evaluation of truncated deguelin derivatives as Hsp90 inhibitors” (Eur J Med Chem, 2019)
Activity calls are given as the source filed them. No cut-off for these calls is given here.

How the values were obtained:
[1] = biological target: Heat shock protein HSP 90-alpha (Homo sapiens, UniProt P07900); assay: Inhibition of FITC-geldanamycin binding to recombinant human full-length C-terminal His-tagged HSP90alpha […] (1 to 732 residues) expressed in Escherichia coli after 1 hr by fluorescence polarization assay
[2] = biological target: T1, Heat shock protein HSP90 (Homo sapiens) (UniProt P07900+P08238); assay: Inhibition of HSP90 in human MCF7 cells assessed as decrease in phosphorylation of AKT after 48 hrs by Western blot analysis; assay type: cell-based
Method in brief: (§1)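 Cells are treated 48 h and washed twice in ice-cold PBS. They are lysed on ice for 20 min and spun at 13,000 g, 4 °C. 20 μg protein is run on 8-12% SDS-PAGE and transferred to PVDF. Membranes are probed overnight at 4 °C with primary antibodies (Bcl-xL, cleaved caspase-3, mTOR/p-mTOR, MAPK/p-MAPK, Akt/p-Akt, HIF-1α, survivin; β-actin/GAPDH loading). HRP secondary and chemiluminescence detection follow.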

[3] = biological target: T1, Heat shock protein HSP90 (Homo sapiens); assay: Induction of HSP90-mediated AKT degradation in human MCF7 cells assessed as increase in ubiquitinated AKT expression at 4 uM by coimmunoprecipitation-based Western blot assay; assay type: cell-based
[4] = system: MCF7; assay: Induction of apoptosis in human MCF7 cells assessed as increase in cleaved-caspase3 expression at 1 to 4 uM after 48 hrs by Western blot analysis; assay type: functional, cell-based; method in brief: as §1
[5] = system: MCF7; assay: Antiproliferative activity against human MCF7 cells after 72 hrs by MTT assay; assay type: functional, cell-based; conditions: MCF7, 72 h
Method in brief: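 Cells in RPMI 1640 are seeded at 4,000 cells/well and held 24 h at 37 °C, 5% CO2. Medium is replaced with compound-containing medium (DMSO ≤0.25%) for 72 h at 37 °C. MTT read-out by absorbance at 570 nm. Quadruplicate wells, repeated three times; values are means of three independent experiments.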

[6] = system: MCF7; assay: Induction of apoptosis in human MCF7 cells assessed as rounding of nuclei at 0.5 to 4 uM after 36 hrs by hoechst 33258 staining-based fluorescence microscopy; assay type: functional, cell-based
Method in brief: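 Approximately 5×10^4 cells per well are exposed to 0, 0.5, 1.0, 2.0 or 4.0 μM for 36 h. Cells are PBS-washed and fixed in 4% paraformaldehyde for 30 min. They are stained with 20 μg/ml Hoechst 33258 for 15 min at room temperature in the dark, and nuclear morphology is examined by fluorescence microscopy.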

[7] = system: MCF7; assay: Cell cycle arrest in human MCF7 cells assessed as increase in accumulation at G2 phase after 48 hrs by propidium iodide staining-based flow cytometry; assay type: functional
Method in brief: (§2)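 5×10^4 cells are seeded, incubated overnight, then treated 48 h. Cells are washed in cold PBS and fixed in 70% ethanol at −20 °C for 12 h. They are then stained with 100 µg/mL RNase plus 50 µg/mL PI in PBS, 37 °C for 30 min. DNA content is measured by flow cytometry.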

[8] = system: MCF7; assay: Cell cycle arrest in human MCF7 cells assessed as accumulation at G1 phase at 2 uM after 48 hrs by propidium iodide staining-based flow cytometry (reference value: 60.61%); assay type: functional; method in brief: as §2
[9] = biological target: T1, Heat shock protein HSP90 (Homo sapiens); assay: Inhibition of monoclonal antibody binding to HSP90 (unknown origin) by immunoprecipitation-based Western blot analysis; assay type: protein assay
[10] = system: MCF7; assay: Potency index, ratio of deguelin IC50 to test compound IC50 for human MCF7 cells; assay type: functional
Method in brief: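 MTT assay on MCF-7 cells. Cells were seeded at 4,000/well and pre-incubated 24 h at 37 °C in humidified 5% CO2, then exposed to a range of compound concentrations for 72 h, with DMSO at no more than 0.25%. Absorbance was read at 570 nm, in quadruplicate, repeated three times. The IC50 for each test compound and for deguelin is the mean of three independent experiments, and the index is the deguelin IC50 divided by the compound IC50.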

[11] = system: MCF7; assay: Cell cycle arrest in human MCF7 cells assessed as accumulation at G2 phase at 4 uM after 48 hrs by propidium iodide staining-based flow cytometry (reference value: […])
[12] = biological target: T1, Heat shock protein HSP90 (Homo sapiens); assay: Inhibition of HSP90 in human MCF7 cells assessed as down regulation of survivin expression after 48 hrs by Western blot analysis; assay type: cell-based; method in brief: as §1
[13] = system: MCF7; assay: Cell cycle arrest in human MCF7 cells assessed as accumulation at G2 phase at 0.5 uM after 48 hrs by propidium iodide staining-based flow cytometry (reference value: 22.74%); assay type: functional; method in brief: as §2
[14] = system: MCF7; assay: Induction of apoptosis in human MCF7 cells assessed as decrease in Bcl-xL expression at 1 to 4 uM after 48 hrs by Western blot analysis
[15] = system: MCF7; assay: Cell cycle arrest in human MCF7 cells assessed as accumulation at G2 phase at 4 uM after 48 hrs by propidium iodide staining-based flow cytometry (reference value: 22.74%); assay type: functional; method in brief: as §2
[16] = system: MCF7; assay: Antimigratory activity in human MCF7 cells at 250 to 1000 nM after 24 hrs by phase contrast inverted microscopy-based scratch wound healing assay; assay type: functional, cell-based
Method in brief: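 Cells are grown to confluence in DMEM with 10% FBS and scratched with a sterile 200 μL pipette tip. Wounds are imaged by phase contrast on an inverted microscope (10× objective) at 0, 24 and 48 h. Eight images per treatment are analysed by drawing lines at the wound edges of migrating cells.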

[17] = biological target: T1, Heat shock protein HSP90 (Homo sapiens); assay: Inhibition of HSP90 in human MCF7 cells assessed as decrease in phosphorylation of mTOR after 48 hrs by Western blot analysis; assay type: cell-based; method in brief: as §1

With `COc1cc(OC)c(OC)cc1CC(=O)c1ccc2c(c1OC)C=CC(C)(C)O2` the IC50 [1] was 60 nM, the inhibition [2] was “Dose-dependent effect” and the Activity [3] was “Active”. The Activity [4] was “Active”, the IC50 [5] was 2510 nM and the Activity [6] was “Active”. The Activity [7] was “Dose-dependent effect”, the Activity [8] was 46.21% and the inhibition [9] was “Dose-dependent effect”. The “Ratio IC50” value [10] was 3, the Activity [11] was 29.58% and the inhibition [12] was “Dose-dependent effect”. The Activity [13] was 19.51%, the Activity [14] was “Active” and the Activity [15] was 29.7%. The Activity [16] was “Active” and the inhibition [17] was “Dose-dependent effect”.
